For 16 molecules, Activity and IC50 results are on record in ChEMBL document CHEMBL1148755, “Structural analogues of smoothened intracellular loops as potent inhibitors of Hedgehog pathway and cancer cell growth” (J Med Chem, 2007).

Calls of active or inactive are those of the source. The calls are words filed in the database; no cut-off is given here. Square brackets hold non-standard residues; d marks the D form. Peptide text beside a SMILES is read from it. * marks the point of attachment. Bpa = N[C@@H](Cc1ccc(C(=O)c2ccccc2)cc1)C(=O)O; Palmitoyl = CCCCCCCCCCCCCCCC(=O)* Where only a bound is given, the exact number is not on record here.

For one experiment, the system named is MCF7. Kind of experiment: Growth inhibition of breast cancer MCF7 cells after 48 hrs by MTT assay. It counts as functional, cell-based. The conditions noted are these: Homo sapiens. The method, boiled down:
(§1)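 Cells seeded at 200-400 per well in DMEM with 10% FBS and left to attach for 24 h. The next day, inhibitor in medium at 2× was added in an equal volume, and cells were incubated 48 h in a CO2 incubator. Reference plates were read at time of addition for T0 density. MTT staining was read as absorbance at 544 nm and compared with untreated control cells.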
Take `CCCCCCCCCCCCCCCC(=O)N[C@@H](CC(C)C)C(=O)N[C@H](C(=O)N[C@@H](Cc1ccc(O)cc1)C(=O)N[C@@H](C)C(=O)N[C@@H](Cc1c[nH]c2ccccc12)C(=O)N[C@@H](Cc1cnc[nH]1)C(=O)N[C@H](C(=O)N[C@@H](CO)C(=O)N[C@@H](Cc1ccccc1)C(=O)N[C@@H](CCCCN)C(=O)N[C@@H](C)C(=O)N[C@@H](CC(C)C)C(=O)NCC(=O)N[C@H](C(=O)N[C@H](C(=O)N[C@@H](Cc1ccc(O)cc1)C(=O)N[C@@H](CCC(N)=O)C(=O)N1CCC[C@H]1C(=O)N[C@@H](CC(C)C)C(=O)N[C@@H](CO)C(=O)NCC(=O)N[C@@H](CCCCN)C(=O)N[C@@H](Cc1ccc(O)cc1)C(=O)N[C@@H](CO)C(=O)N[C@@H](Cc1ccc(O)cc1)C(=O)O)[C@@H](C)O)[C@@H](C)O)[C@@H](C)O)[C@@H](C)O` (Palmitoyl-LTYAWHTSFKALGTTYQPLSGKYSY-OH): the outcome was Active.
Consider `CCCCCCCCCCCCCCCC(=O)N[C@@H](CCCNC(=N)N)C(=O)NCC(=O)N[C@H](C(=O)N[C@@H](CCSC)C(=O)N[C@H](C(=O)N[C@@H](CC(C)C)C(=O)N[C@@H](Cc1ccccc1)C(=O)N[C@@H](CO)C(=O)N[C@H](C(=O)N[C@@H](CCCCN)C(=O)N[C@@H](CO)C(=O)N[C@@H](CC(N)=O)C(=O)N[C@@H](Cc1c[nH]cn1)C(=O)N1CCC[C@H]1C(=O)NCC(=O)N[C@@H](CC(C)C)C(=O)N[C@@H](CC(C)C)C(=O)N[C@@H](CO)C(=O)N[C@@H](CCC(=O)O)C(=O)N[C@@H](CCCCN)C(=O)N[C@@H](C)C(=O)N[C@@H](C)C(=O)N[C@@H](CO)C(=O)N[C@@H](CCCCN)C(=O)N[C@H](C(=O)N[C@@H](CC(N)=O)C(=O)N[C@@H](CCC(=O)O)C(=O)N[C@H](C(=O)N[C@@H](CCSC)C(=O)N[C@@H](CC(C)C)C(=O)O)[C@@H](C)O)[C@@H](C)CC)[C@@H](C)CC)[C@@H](C)O)C(C)C` (Palmitoyl-RGVMTLFSIKSNHPGLLSEKAASKINETML-OH), for which the result was Active.
In the case of `CCCCCCCCCCCCCCCC(=O)N[C@H](C(=O)N[C@@H](Cc1ccccc1)C(=O)N[C@H](C(=O)N[C@@H](C)C(=O)N[C@@H](CC(=O)O)C(=O)N[C@@H](Cc1c[nH]c2ccccc12)C(=O)N[C@@H](CCCNC(=N)N)C(=O)N[C@@H](CC(N)=O)C(=O)N[C@@H](CO)C(=O)N[C@@H](CC(N)=O)C(=O)N[C@@H](CCCNC(=N)N)C(=O)N[C@@H](Cc1ccc(O)cc1)C(=O)O)C(C)C)[C@@H](C)O` (Palmitoyl-TFVADWRNSNRY-OH), the outcome was Active.

The subject of another experiment is SK-MEL-2. The experiment in a line: Growth inhibition of SK-Mel2 melanoma cells after 48 hrs by MTT assay. It counts as functional, cell-based, Homo sapiens. The conditions noted are these: Homo sapiens, SK-MEL-2, 48 h. The method, boiled down: as §1
The molecule `CCCCCCCCCCCCCCCC(=O)N[C@@H](CC(C)C)C(=O)N[C@H](C(=O)N[C@@H](Cc1ccc(O)cc1)C(=O)N[C@@H](C)C(=O)N[C@@H](Cc1c[nH]c2ccccc12)C(=O)N[C@@H](Cc1cnc[nH]1)C(=O)N[C@H](C(=O)N[C@@H](CO)C(=O)N[C@@H](Cc1ccccc1)C(=O)N[C@@H](CCCCN)C(=O)N[C@@H](C)C(=O)N[C@@H](CC(C)C)C(=O)NCC(=O)N[C@H](C(=O)N[C@H](C(=O)N[C@@H](Cc1ccc(O)cc1)C(=O)N[C@@H](CCC(N)=O)C(=O)N1CCC[C@H]1C(=O)N[C@@H](CC(C)C)C(=O)N[C@@H](CO)C(=O)NCC(=O)N[C@@H](CCCCN)C(=O)N[C@H](C(=O)N[C@@H](CO)C(=O)N[C@@H](Cc1ccc(O)cc1)C(=O)O)[C@@H](C)O)[C@@H](C)O)[C@@H](C)O)[C@@H](C)O)[C@@H](C)O` (Palmitoyl-LTYAWHTSFKALGTTYQPLSGKTSY-OH) returned an IC50 of 450 nM.
On the same count and under the same terms, the same measure for `CCCCCCCCCCCCCCCC(=O)NCCCC[C@H](NC(=O)[C@H](Cc1ccc(O)cc1)NC(=O)[C@H](CO)NC(=O)[C@@H](NC(=O)[C@H](CCCCN)NC(=O)CNC(=O)[C@H](CO)NC(=O)[C@H](CC(C)C)NC(=O)[C@@H]1CCCN1C(=O)[C@H](CCC(N)=O)NC(=O)[C@H](Cc1ccc(O)cc1)NC(=O)[C@@H](NC(=O)[C@@H](NC(=O)CNC(=O)[C@H](CC(C)C)NC(=O)[C@H](C)NC(=O)[C@H](CCCCN)NC(=O)[C@H](Cc1ccccc1)NC(=O)[C@H](CO)NC(=O)[C@@H](NC(=O)[C@H](Cc1cnc[nH]1)NC(=O)[C@H](Cc1c[nH]c2ccccc12)NC(=O)[C@H](C)NC(=O)[C@H](Cc1ccc(O)cc1)NC(=O)[C@@H](NC(=O)[C@H](CC(C)C)NC(=O)CCCCCCCCCCCCCCC)[C@@H](C)O)[C@@H](C)O)[C@@H](C)O)[C@@H](C)O)[C@@H](C)O)C(=O)O` (Palmitoyl-LTYAWHTSFKALGTTYQPLSGKTSYK(Palmitoyl)-OH): 50 nM.
Turning to `CCCCCCCCCCCCCCCC(=O)N[C@@H](CC(C)C)C(=O)N[C@H](C(=O)N[C@@H](Cc1ccc(O)cc1)C(=O)N[C@@H](C)C(=O)N[C@@H](Cc1c[nH]c2ccccc12)C(=O)N[C@@H](Cc1cnc[nH]1)C(=O)N[C@H](C(=O)N[C@@H](CO)C(=O)N[C@@H](Cc1ccccc1)C(=O)N[C@@H](CCCCN)C(=O)N[C@@H](C)C(=O)N[C@@H](CC(C)C)C(=O)NCC(=O)N[C@H](C(=O)N[C@H](C(=O)N[C@@H](Cc1ccc(O)cc1)C(=O)N[C@@H](CCC(N)=O)C(=O)N1CCC[C@H]1C(=O)N[C@@H](CC(C)C)C(=O)N[C@@H](CO)C(=O)NCC(=O)N[C@@H](CCCCN)C(=O)N[C@@H](Cc1ccc(O)cc1)C(=O)N[C@@H](CO)C(=O)N[C@@H](Cc1ccc(O)cc1)C(=O)O)[C@@H](C)O)[C@@H](C)O)[C@@H](C)O)[C@@H](C)O` (Palmitoyl-LTYAWHTSFKALGTTYQPLSGKYSY-OH), the IC50 worked out at 450 nM.
Turning to `CCCCCCCCCCCCCCCC(=O)N[C@@H](CC(C)C)C(=O)N[C@H](C(=O)N[C@@H](Cc1ccc(O)cc1)C(=O)N[C@@H](C)C(=O)N[C@@H](Cc1ccc(C(=O)c2ccccc2)cc1)C(=O)N[C@@H](Cc1cnc[nH]1)C(=O)N[C@H](C(=O)N[C@@H](CO)C(=O)N[C@@H](Cc1ccccc1)C(=O)N[C@@H](CCCCN)C(=O)N[C@@H](C)C(=O)N[C@@H](CC(C)C)C(=O)O)[C@@H](C)O)[C@@H](C)O` (Palmitoyl-LTYA[Bpa]HTSFKAL-OH), the IC50 was 100 nM.
`CCCCCCCCCCCCCCCC(=O)N[C@@H](CCCNC(=N)N)C(=O)NCC(=O)N[C@H](C(=O)N[C@@H](CCSC)C(=O)N[C@H](C(=O)N[C@@H](CC(C)C)C(=O)N[C@@H](Cc1ccccc1)C(=O)N[C@@H](CO)C(=O)N[C@H](C(=O)N[C@@H](CCCCN)C(=O)N[C@@H](CO)C(=O)N[C@@H](CC(N)=O)C(=O)N[C@@H](Cc1c[nH]cn1)C(=O)O)[C@@H](C)CC)[C@@H](C)O)C(C)C` (Palmitoyl-RGVMTLFSIKSNH-OH) showed an IC50 of 950 nM.
In turn, `CCCCCCCCCCCCCCCC(=O)N[C@@H](CCCNC(=N)N)C(=O)NCC(=O)N[C@H](C(=O)N[C@@H](CCSC)C(=O)N[C@H](C(=O)N[C@@H](CC(C)C)C(=O)N[C@@H](Cc1ccccc1)C(=O)N[C@@H](CO)C(=O)N[C@H](C(=O)N[C@@H](CCCCN)C(=O)N[C@@H](CO)C(=O)N[C@@H](CC(N)=O)C(=O)N[C@@H](Cc1c[nH]cn1)C(=O)N1CCC[C@H]1C(=O)NCC(=O)N[C@@H](CC(C)C)C(=O)N[C@@H](CC(C)C)C(=O)N[C@@H](CO)C(=O)O)[C@@H](C)CC)[C@@H](C)O)C(C)C` (Palmitoyl-RGVMTLFSIKSNHPGLLS-OH) gave an IC50 of 500 nM.
Same read-out and setting: as for `CCCCCCCCCCCCCCCC(=O)N[C@@H](CCCNC(=N)N)C(=O)NCC(=O)N[C@H](C(=O)N[C@@H](CCSC)C(=O)N[C@H](C(=O)N[C@@H](CC(C)C)C(=O)N[C@@H](Cc1ccccc1)C(=O)N[C@@H](CO)C(=O)N[C@H](C(=O)N[C@@H](CCCCN)C(=O)N[C@@H](CO)C(=O)N[C@@H](CC(N)=O)C(=O)N[C@@H](Cc1c[nH]cn1)C(=O)N1CCC[C@H]1C(=O)NCC(=O)N[C@@H](CC(C)C)C(=O)N[C@@H](CC(C)C)C(=O)N[C@@H](CO)C(=O)N[C@@H](CCC(=O)O)C(=O)N[C@@H](CCCCN)C(=O)N[C@@H](C)C(=O)O)[C@@H](C)CC)[C@@H](C)O)C(C)C` (Palmitoyl-RGVMTLFSIKSNHPGLLSEKA-OH), the figure is 500 nM; as for `CCCCCCCCCCCCCCCC(=O)N[C@@H](CCCNC(=N)N)C(=O)NCC(=O)N[C@H](C(=O)N[C@@H](CCSC)C(=O)N[C@H](C(=O)N[C@@H](CC(C)C)C(=O)N[C@@H](Cc1ccccc1)C(=O)N[C@@H](CO)C(=O)N[C@H](C(=O)N[C@@H](CCCCN)C(=O)N[C@@H](CO)C(=O)N[C@@H](CC(N)=O)C(=O)N[C@@H](Cc1c[nH]cn1)C(=O)N1CCC[C@H]1C(=O)NCC(=O)N[C@@H](CC(C)C)C(=O)N[C@@H](CC(C)C)C(=O)N[C@@H](CO)C(=O)N[C@@H](CCC(=O)O)C(=O)N[C@@H](CCCCN)C(=O)N[C@@H](C)C(=O)N[C@@H](C)C(=O)N[C@@H](CO)C(=O)N[C@@H](CCCCN)C(=O)N[C@H](C(=O)N[C@@H](CC(N)=O)C(=O)N[C@@H](CCC(=O)O)C(=O)N[C@H](C(=O)N[C@@H](CCSC)C(=O)N[C@@H](CC(C)C)C(=O)O)[C@@H](C)O)[C@@H](C)CC)[C@@H](C)CC)[C@@H](C)O)C(C)C` (Palmitoyl-RGVMTLFSIKSNHPGLLSEKAASKINETML-OH), 640 nM.
In turn, `CCCCCCCCCCCCCCCC(=O)N[C@H](C(=O)N[C@@H](Cc1ccc(O)cc1)C(=O)N[C@@H](C)C(=O)N[C@@H](Cc1c[nH]c2ccccc12)C(=O)N[C@@H](Cc1cnc[nH]1)C(=O)N[C@H](C(=O)N[C@@H](CO)C(=O)N[C@@H](Cc1ccccc1)C(=O)N[C@@H](CCCCN)C(=O)N[C@@H](C)C(=O)N[C@@H](CC(C)C)C(=O)O)[C@@H](C)O)[C@@H](C)O` (Palmitoyl-TYAWHTSFKAL-OH) yielded an IC50 of 700 nM.
On the same count and under the same terms, the same measure for `CCCCCCCCCCCCCCCC(=O)NCCCC[C@H](NC(=O)[C@H](CCCNC(=N)N)NC(=O)[C@H](CC(C)C)NC(=O)[C@H](CCSC)NC(=O)[C@@H](NC(=O)[C@H](CCC(=O)O)NC(=O)[C@H](CC(N)=O)NC(=O)[C@@H](NC(=O)[C@H](CCCCN)NC(=O)[C@H](CO)NC(=O)[C@H](C)NC(=O)[C@H](C)NC(=O)[C@H](CCCCN)NC(=O)[C@H](CCC(=O)O)NC(=O)[C@H](CO)NC(=O)[C@H](CC(C)C)NC(=O)[C@H](CC(C)C)NC(C)=O)[C@@H](C)CC)[C@@H](C)O)C(=O)O` (stereo in doubt; form 2): 1330 nM; for Ac-LTYAWHTSFKAL-OH: more than 10000 nM.
In the case of Ac-TYAWHTSFKA-OH, half-maximal inhibition (IC50) was put at 2800 nM.
Molecule H-VWFVVLTYAWHTSFKAL-OH registered an IC50 of more than 5000 nM.
Molecule H-WFVVLTYAWHTSFKAL-OH yielded an IC50 of more than 5000 nM.

Still in this experiment, the particulars now being: sk-mel-2.
Molecule `CCCCCCCCCCCCCCCC(=O)NCCCC[C@H](NC(=O)[C@H](CCCNC(=N)N)NC(=O)[C@H](CC(C)C)NC(=O)[C@H](CCSC)NC(=O)[C@@H](NC(=O)[C@H](CCC(=O)O)NC(=O)[C@H](CC(N)=O)NC(=O)[C@@H](NC(=O)[C@H](CCCCN)NC(=O)[C@H](CO)NC(=O)[C@H](C)NC(=O)[C@H](C)NC(=O)[C@H](CCCCN)NC(=O)[C@H](CCC(=O)O)NC(=O)[C@H](CO)NC(=O)[C@H](CC(C)C)NC(=O)[C@H](CC(C)C)NC(C)=O)[C@@H](C)CC)[C@@H](C)O)C(=O)O` (stereo in doubt; form 1) registered an IC50 of 800 nM.
